Source: publication PMC6889097 (Virologica Sinica, 2019)
pIC50: −log10 of the molar value. Like-named read-outs stand apart in the source and are kept apart here. Marks after values point to notes of the source that are not given here.

Columns and labels:
CCL2 = assay: cells; type: cell-based, human; conditions: for pIC50: Homo sapiens
CXCL10 = assay: cells; type: cell-based, human; conditions: for pIC50: Homo sapiens, U-937, read-out: IC50 CXCL10
[1] = tested on: A/PuertoRico/8/1934 (H1N1) influenza virus; assay: microbe, parasite or virus in culture; type: cell-based, influenza virus A/PuertoRico/8/1934 (H1N1)
[2] = tested on: lethal influenza virus infection; conditions: mouse, cited from earlier work
U937 cells = assay: Cell viability; type: cell-based, human; conditions: 50% cytotoxic concentration, MTS assay, U937 cells; validation panel (Table 2)
How it was run: (§1)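 Uninfected U937 cells, 40,000/well (1 × 10^6 cells/mL) in RPMI 1640 + 10% FBS, were incubated with serially diluted test compound in 384-well plates for 48 h at 37 ℃/5% CO2. After the plates were spun at 500 ×g for 3 min, supernatant was replaced with medium containing 20% MTS reagent for 1 h at 37 ℃. OD490 was read against reference OD630, and CC50 was derived.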

Cell viability = type: cell-based, human; conditions: human; for CC50 at 48 h: uninfected U937 cells; for CC50: U937 cells
How it was run: as §1

[3] = Influenza A virus, H1N1, U-937, read-out: IC50 NA

| SMILES | IC50 CCL2 (CCL2) | IC50 CXCL10 (CXCL10) | In vivo: the protective effect of mice from lethal influenza infection [2] | CC50 at 48 h (Cell viability) [µM] | IC50 NA [1] | reported effect on survival rate of influenza-infected mice ([2]; in vivo) | CC50 (Cell viability) [µM] | further results |
| --- | --- | --- | --- | --- | --- | --- | --- | --- |
| CCOC(=O)C1=C[C@@H](OC(CC)CC)[C@H](NC(C)=O)[C@@H](N)C1 [Oseltamivir] | – (key: –: lower than 50% inhibition or not effective) | – (key: –: lower than 50% inhibition or not effective) | + | – | – | – | – | antiviral effect in the U937 cell model (result in words) [1]: antiviral effects; pIC50 ([1]; read-out: IC50 NA): 6.24; CC50 (U937 cells): > 100 µM |
| Cc1nc(Nc2ncc(C(=O)Nc3c(C)cccc3Cl)s2)cc(N2CCN(CCO)CC2)n1 [Dasatinib] | – | – | – | > 90 | – | – | – | – |
| C=CC(=O)N1CCC[C@@H](n2nc(-c3ccc(Oc4ccccc4)cc3)c3c(N)ncnc32)C1 [Ibrutinib, ibrutinib] | – | – | +^i | – | –^h (key: –: lower than 50% inhibition or not effective) | improve the survival rate and pathology | 26.5 | pIC50 (CCL2; U-937, read-out: IC50 CCL2): 6.21; pIC50 (CXCL10): 6.02; reported protection of mice from lethal influenza infection ([2]; in vivo): protect mice from lethal influenza infection |
| CCOC(=O)N[C@@H]1CC[C@@H]2[C@@H](C1)C[C@H]1C(=O)O[C@H](C)[C@H]1[C@H]2/C=C/c1ccc(-c2cccc(F)c2)cn1 [Vorapaxar, vorapaxar] | – | – | + | – | – (key: –: lower than 50% inhibition or not effective) | improve the survival rate and pathology | > 80 | pIC50 (CCL2; U-937, read-out: IC50 CCL2): 5.28; pIC50 (CXCL10): 4.88 |
| CNCCCC1c2ccccc2C=Cc2ccccc21 [Protriptyline] | – | – | – | > 90 | – | – | – | – |
| CN(CCOc1ccc(CC2SC(=O)NC2=O)cc1)c1ccccn1 (stereo not shown) [Rosiglitazone, rosiglitazone] | – (key: –: lower than 50% inhibition or not effective) | – (key: –: lower than 50% inhibition or not effective) | + | – | – (key: –: lower than 50% inhibition or not effective) | improve the survival rate and pathology | > 100 | – |
| Cc1ccc(-c2ncc(Cl)cc2-c2ccc(S(C)(=O)=O)cc2)cn1 [Etoricoxib, etoricoxib] | – (key: –: lower than 50% inhibition or not effective) | – (key: –: lower than 50% inhibition or not effective) | ±^j | – | – (key: –: lower than 50% inhibition or not effective) | no improvement on the survival rate | > 50 | effect on the production of CCL2 in U937 cell model (result in words) (CCL2): no inhibitory effect; effect on the production of CXCL10 in U937 cell model (result in words) (CXCL10): no inhibitory effect |
| NC(=O)c1ncn([C@@H]2O[C@H](CO)[C@@H](O)[C@H]2O)n1 [Ribavirin] | – (key: –: lower than 50% inhibition or not effective) | – (key: –: lower than 50% inhibition or not effective) | – | – | – | – | > 160 | antiviral effect in the U937 cell model (result in words) [1]: antiviral effects; pIC50 [1, 3]: 4.58 |
| CC(C)Cc1ccc(C(C)C(=O)O)cc1 (stereo not shown) [Ibuprofen, ibuprofen] | – (key: –: lower than 50% inhibition or not effective) | – (key: –: lower than 50% inhibition or not effective) | – | – | – (key: –: lower than 50% inhibition or not effective) | – | > 50 | effect on the production of CCL2 in U937 cell model (result in words) (CCL2): no inhibitory effect; effect on the production of CXCL10 in U937 cell model (result in words) (CXCL10): no inhibitory effect |
| CCC(C)(C)C(=O)O[C@H]1C[C@@H](C)C=C2C=C[C@H](C)[C@H](CC[C@@H]3C[C@@H](O)CC(=O)O3)[C@H]21 [Simvastatin] | – | – | – | 66.8 | – | – | – | – |
| CC(C)Oc1ccc(-c2nc(-c3cccc4c3CC[C@@H]4NCCO)no2)cc1C#N [Ozanimod, ozanimod] | – | – | + | – | – (key: –: lower than 50% inhibition or not effective) | improve the survival rate and pathology | 26 | pIC50 (CCL2; U-937, read-out: IC50 CCL2): 5.11; pIC50 (CXCL10): 4.97 |
| O=C(O)C[C@H](O)C[C@H](O)/C=C/c1c(C2CC2)nc2ccccc2c1-c1ccc(F)cc1 [Pitavastatin] | – | – | – | > 90 | – | – | – | – |
| CC(C)n1c(/C=C/C(O)CC(O)CC(=O)O)c(-c2ccc(F)cc2)c2ccccc21 (stereo not shown) [Fluvastatin] | – | – | – | > 90 | – | – | – | – |
| CC[C@@H]1/C=C(\C)C[C@H](C)C[C@H](OC)[C@H]2O[C@@](O)(C(=O)C(=O)N3CCCC[C@H]3C(=O)O[C@H](/C(C)=C/[C@@H]3CC[C@@H](O)[C@H](OC)C3)[C@H](C)[C@@H](O)CC1=O)[C@H](C)C[C@@H]2OC [Ascomycin, ascomycin] | – | – | + | – | – | – | 62 | pIC50 (CCL2; U-937, read-out: IC50 CCL2): 5.09; pIC50 (CXCL10): 5.00; antiviral effect in the U937 cell model (result in words) [1]: antiviral effects; pIC50 [1, 3]: 4.67 |
| C[C@H]1COc2c(N3CCN(C)CC3)c(F)cc3c(=O)c(C(=O)O)cn1c23 [Levofloxacin] | – | – | – | > 90 | – | – | – | pIC50 (CCL2; U-937, 48 h, read-out: IC50 CCL2): ≥ 5.00; reported survival rate in mice infected with the H1N1 PR8 virus ([2]; in vivo): increased the survival rate |
